# From ChEMBL document CHEMBL4371053, “A novel tetrazole analogue of resveratrol is a potent anticancer agent” (Bioorg Med Chem Lett, 2019)
# Activity calls are given as the source filed them. No cut-off for these calls is given here.
# Experiments:
# [1] = tested on: DU-145; assay: Growth inhibition of human DU145 cells at 10 uM after 48 hrs by sulforhodamine B assay relative to control; type: functional; conditions: DU-145, 48 h, values are per cent of control
# Procedure, shortened: (§1)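 NCI-60 single-dose screen. Cells exposed to 10⁻⁵ M or to vehicle for 48 h. Growth measured by sulforhodamine B optical density before and after exposure. Reported as percent growth relative to vehicle control and to time-zero cell number; negative values indicate cell kill.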
# [2] = tested on: NCI-H460; assay: Growth inhibition of human NCI-H460 cells at 10 uM after 48 hrs by sulforhodamine B assay relative to control; type: functional; conditions: NCI-H460, 48 h, values are per cent of control; procedure, shortened: as §1
# [3] = tested on: SK-MEL-5; assay: Growth inhibition of human SK-MEL-5 cells at 10 uM after 48 hrs by sulforhodamine B assay relative to control; type: functional; conditions: SK-MEL-5, 48 h, values are per cent of control; procedure, shortened: as §1
# [4] = tested on: KM12; assay: Growth inhibition of human KM12 cells at 10 uM after 48 hrs by sulforhodamine B assay relative to control; type: functional; conditions: KM12, 48 h, values are per cent of control; procedure, shortened: as §1
# [5] = tested on: OVCAR-3; assay: Growth inhibition of human OVCAR3 cells at 10 uM after 48 hrs by sulforhodamine B assay relative to control; type: functional; conditions: OVCAR-3, 48 h, values are per cent of control; procedure, shortened: as §1
# [6] = target: Tubulin (Homo sapiens) (UniProt P68371+Q9H4B7+P0DPH7+P68366+Q13509+Q71U36+P04350+Q3ZCM7+P07437+P68363+Q9BQE3+Q6PEY2+Q13885+Q9BVA1+Q9BUF5); assay: Inhibition of tubulin (unknown origin) polymerization at 2 uM by immunoblot analysis; type: protein-complex assay
# Procedure, shortened: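 Cell-based assay. Cells were treated with compound at 1.0 and 2.0 μM. Polymerized tubulin (pellet) was separated from unpolymerized tubulin (supernatant), and both fractions were immunoblotted with anti-tubulin antibody.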
# [7] = tested on: NCI-H522; assay: Growth inhibition of human NCI-H522 cells at 10 uM after 48 hrs by sulforhodamine B assay relative to control; type: functional; conditions: NCI-H522, 48 h, values are per cent of control; procedure, shortened: as §1
# [8] = tested on: MDA-MB-435; assay: Growth inhibition of human MDA-MB-435 cells at 10 uM after 48 hrs by sulforhodamine B assay relative to control; type: functional; conditions: MDA-MB-435, 48 h, values are per cent of control; procedure, shortened: as §1
# [9] = tested on: A498; assay: Growth inhibition of human A498 cells at 10 uM after 48 hrs by sulforhodamine B assay relative to control; type: functional; conditions: A498, 48 h, values are per cent of control; procedure, shortened: as §1
# [10] = tested on: SF-539; assay: Growth inhibition of human SF539 cells at 10 uM after 48 hrs by sulforhodamine B assay relative to control; type: functional; conditions: SF-539, 48 h, values are per cent of control; procedure, shortened: as §1
SMILES,"growth, % of control at 10 µM [1] [%]","growth, % of control at 10 µM [2] [%]","growth, % of control at 10 µM [3] [%]","growth, % of control at 10 µM [4] [%]","growth, % of control at 10 µM [5] [%]",inhibition [6],"growth, % of control at 10 µM [7] [%]","growth, % of control at 10 µM [8] [%]","growth, % of control at 10 µM [9] [%]","growth, % of control at 10 µM [10] [%]"
COc1ccc(/C=C(/c2cc(OC)c(OC)c(OC)c2)c2nnn[nH]2)cc1,108,110,94.1,102,113,Active,90.3,100,102,
COc1ccc(/C(=C/c2cc(OC)c(OC)c(OC)c2)c2nnn[nH]2)cc1OC,106,106,96.4,99.8,118,,90.2,102,89.5,96.2
COc1ccc(/C=C(/c2ccc([N+](=O)[O-])cc2)c2nnn[nH]2)c2ccccc12,113,103,97.1,111,112,Active,89.4,105,112,104
